Reference: ChEMBL document CHEMBL2311264, “Synthesis and anticancer activity of heteroaromatic linked 4β-amido podophyllotoxins as apoptotic inducing agents” (Bioorg Med Chem Lett, 2013)
Activity calls are given as the source filed them. The rule behind the calls is not given here.

What was measured:
[1] = tested on: A549; assay: Induction of apoptosis in human A549 cells assessed as increase in caspase3 activity at 3 uM after 48 hrs relative to control; type: functional
Procedure, shortened: (§1)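 A-549 cells were seeded at 2.5 × 10^6/well and treated 48 h alongside etoposide, then scraped and lysed on ice. Supernatant was mixed with 2X assay buffer and Ac-DEVD-AFC substrate for 1 h. Fluorescence (ex 400, em 505 nm) was read every 5 min, normalized to Bradford protein and expressed as fold over control. Two experiments, each in triplicate.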

[2] = tested on: A549; assay: Induction of apoptosis in human A549 cells assessed as increase in caspase3 activity at 1 uM after 48 hrs relative to control; type: functional; procedure, shortened: as §1
[3] = tested on: A549; assay: Induction of apoptosis in human A549 cells assessed as increase in fluorescence at 1 uM after 24 hrs by Hoechst staining method relative to control; type: functional, cell-based
Procedure, shortened: (§2)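 Cells were seeded at 10,000 per coverslip and grown 24 h, then treated 24 h. Vehicle control was 0.001% DMSO; etoposide was the standard. Hoechst at […] with 4% paraformaldehyde was added for 30 min at 37 °C. Random fields were imaged by fluorescence microscopy and apoptotic cells scored manually by cytoplasmic condensation, apoptotic bodies, nuclear fragmentation and relative fluorescence.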

[4] = tested on: A549; assay: Induction of apoptosis in human A549 cells assessed as increase in fluorescence at 3 uM after 24 hrs by Hoechst staining method relative to control; type: functional, cell-based; procedure, shortened: as §2
[5] = tested on: A549; assay: Induction of apoptosis in human A549 cells assessed as nuclear fragmentation at 3 uM after 24 hrs by Hoechst staining method; type: functional, cell-based; procedure, shortened: as §2
[6] = tested on: A549; assay: Induction of apoptosis in human A549 cells assessed as nuclear fragmentation at 1 uM after 24 hrs by Hoechst staining method; type: functional, cell-based; procedure, shortened: as §2
[7] = tested on: A549; assay: Induction of apoptosis in human A549 cells assessed as apoptotic bodies at 3 uM after 24 hrs by Hoechst staining method; type: functional, cell-based; procedure, shortened: as §2
[8] = tested on: A549; assay: Induction of apoptosis in human A549 cells assessed as apoptotic bodies at 1 uM after 24 hrs by Hoechst staining method; type: functional, cell-based; procedure, shortened: as §2
[9] = tested on: A549; assay: Induction of apoptosis in human A549 cells assessed as cytoplasmic condensation at 3 uM after 24 hrs by Hoechst staining method; type: functional, cell-based; procedure, shortened: as §2
[10] = tested on: A549; assay: Induction of apoptosis in human A549 cells assessed as cytoplasmic condensation at 1 uM after 24 hrs by Hoechst staining method; type: functional, cell-based; procedure, shortened: as §2
[11] = tested on: A549; assay: Induction of apoptosis in human A549 cells assessed as DNA fragmentation at 3 uM after 48 hrs by agarose gel electrophoretic analysis; type: functional, cell-based
Procedure, shortened: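 Cells were seeded at 1 × 10^6/well and grown 48 h, then treated 48 h. Cells were pelleted and lysed. Lysate was given SDS and RNase-A at 56 °C for 2 h, then proteinase K at 37 °C for 2 h. DNA was precipitated with ammonium acetate and cold ethanol, washed with 80% ethanol and dissolved in TE. Laddering was read on 2% agarose gel in TE; 50 bp marker.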

[12] = tested on: A549; assay: Induction of cell cycle arrest in human A549 cells assessed as G2/M phase cells at 3 uM by FACS analysis (reference value: 9.89%); type: functional
[13] = tested on: A549; assay: Induction of cell cycle arrest in human A549 cells assessed as G2/M phase cells at 1 uM by FACS analysis (reference value: 9.89%); type: functional
[14] = tested on: A549; assay: Induction of cell cycle arrest in human A549 cells assessed as S phase cells at 3 uM by FACS analysis (reference value: 3.69%); type: functional
[15] = tested on: A549; assay: Induction of cell cycle arrest in human A549 cells assessed as S phase cells at 1 uM by FACS analysis (reference value: 3.69%); type: functional
[16] = tested on: A549; assay: Induction of cell cycle arrest in human A549 cells assessed as G1 phase cells at 3 uM by FACS analysis (reference value: 85.33%); type: functional
[17] = tested on: A549; assay: Induction of cell cycle arrest in human A549 cells assessed as G1 phase cells at 1 uM by FACS analysis (reference value: 85.33%); type: functional
[18] = tested on: A549; assay: Induction of cell cycle arrest in human A549 cells assessed as sub G1 phase cells at 3 uM by FACS analysis (reference value: 1.08%); type: functional
[19] = tested on: A549; assay: Induction of cell cycle arrest in human A549 cells assessed as sub G1 phase cells at 1 uM by FACS analysis (reference value: 1.08%); type: functional
[20] = tested on: HeLa; assay: Cytotoxicity against human HeLa cells […] by MTT assay; type: functional, cell-based
[21] = tested on: ACHN; assay: Cytotoxicity against human ACHN cells […] by MTT assay; type: functional, cell-based
[22] = tested on: B16; assay: Cytotoxicity against mouse B16 cells […] by MTT assay; type: functional, cell-based
[23] = tested on: HT-29; assay: Cytotoxicity against human HT-29 cells after 72 hrs by MTT assay; type: functional, cell-based; settings: HT-29, 72 h
[24] = tested on: A549; assay: Cytotoxicity against human A549 cells […] by MTT assay; type: functional, cell-based

COc1cc([C@@H]2c3cc4c(cc3[C@@H](NC(=O)c3cc(-c5ccc(Cl)c(Cl)c5)[nH]n3)[C@H]3COC(=O)[C@H]23)OCO4)cc(OC)c1OC
fold change (FC) [1]: 6 | fold change (FC) [2]: 4 | Activity [3]: Active | Activity [4]: Active | Activity [5]: Active | Activity [6]: Active | Activity [7]: Active | Activity [8]: Active | Activity [9]: Active | Activity [10]: Active | Activity [11]: Active | Activity [12]: 61.28% | Activity [13]: 27.68% | Activity [14]: 8.96% | Activity [15]: 2.27% | Activity [16]: 27.71% | Activity [17]: 63.35% | Activity [18]: 2.05% | Activity [19]: 6.77% | IC50 [20]: 9.3 µM | IC50 [21]: 15.9 µM | IC50 [22]: 9.5 µM | IC50 [23]: 7.1 µM | IC50 [24]: 2.1 µM
